Source: ChEMBL document CHEMBL4725283, “Selective Peptidomimetic Inhibitors of NTMT1/2: Rational Design, Synthesis, Characterization, and Crystallographic Studies” (J Med Chem, 2020)
pKd: −log10 of the molar value. Activity calls are given as the source filed them. The rule behind the calls is not given here.

Experiments:
[1] = molecular target: T1, N-terminal Xaa-Pro-Lys N-methyltransferase 1 (Homo sapiens) (UniProt Q9BV86); assay: Non-competitive inhibition of recombinant human full-length His6-tagged NTMT1 (1 to 222 residues) expressed in Escherichia coli BL21-CodonPlus(DE3)-RIL competent cells pre-incubated for 10 mins in presence of varying levels of SAM and SAHH before fixed level of RCC1-6 addition and measured after 15 mins by fluorescence based SAHH-coupled assay; settings: time 25.0 min
T1 sequence (whole entry): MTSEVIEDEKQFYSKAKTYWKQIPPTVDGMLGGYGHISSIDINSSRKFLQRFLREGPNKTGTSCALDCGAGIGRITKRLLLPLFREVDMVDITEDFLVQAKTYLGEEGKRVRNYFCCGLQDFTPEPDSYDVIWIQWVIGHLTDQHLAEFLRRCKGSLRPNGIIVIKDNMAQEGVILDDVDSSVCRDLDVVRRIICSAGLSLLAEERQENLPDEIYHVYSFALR
How it was run: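 Same SAHH-coupled ThioGlo1 set-up as the substrate series: 25 mM Tris pH 7.4, 50 mM KCl, 10 µM SAHH, 0.2 µM NTMT1, 15 µM ThioGlo1, inhibitor 0–100 µM. […] Triplicate IC50 at each SAM level plotted against [SAM]/Km.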

Homo sapiens [2] = species on record: Homo sapiens; assay: Selectivity for human NTMT1 over human PRDMT7 at 100 uM
How it was run: (§1)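 Panel of 41 PKMTs, PRMTs, DNMTs and NTMT1/2, tested at 100 µM compound in duplicate (n=2).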

Homo sapiens [3] = species on record: Homo sapiens; assay: Selectivity for human NTMT1 over human NSD2 E1099K mutant at 100 uM; how it was run: as §1
Homo sapiens [4] = species on record: Homo sapiens; assay: Selectivity for human NTMT1 over human PRDMT1 at 100 uM; how it was run: as §1
Homo sapiens [5] = species on record: Homo sapiens; assay: Selectivity for human NTMT2 over GST-tagged human METTL21A at 100 uM
How it was run: (§2)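 Single-point panel screen against 41 PKMTs, PRMTs, DNMTs and NTMT1/2. Each compound was tested at 100 µM, in duplicate (n=2).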

Homo sapiens [6] = species on record: Homo sapiens; assay: Selectivity for human NTMT2 over human DNMT3b/3L at 100 uM; how it was run: as §2
Homo sapiens [7] = species on record: Homo sapiens; assay: Selectivity for human NTMT1 over human PRDMT6 at 100 uM; how it was run: as §1
Homo sapiens [8] = species on record: Homo sapiens; assay: Selectivity for human NTMT2 over human PRDMT6 at 100 uM; how it was run: as §2
Homo sapiens [9] = species on record: Homo sapiens; assay: Selectivity for human NTMT2 over human DNMT3b at 100 uM; how it was run: as §2
Homo sapiens [10] = species on record: Homo sapiens; assay: Selectivity for human NTMT1 over human G9a at 100 uM; how it was run: as §1
Homo sapiens [11] = species on record: Homo sapiens; assay: Selectivity for human NTMT2 over human SUV420H1TV2 at 100 uM; how it was run: as §2
Homo sapiens [12] = species on record: Homo sapiens; assay: Selectivity for human NTMT1 over human EZH2 complex Y641F mutant at 100 uM; how it was run: as §1
Homo sapiens [13] = species on record: Homo sapiens; assay: Selectivity for human NTMT2 over human NSD2 E1099K mutant at 100 uM; how it was run: as §2
[14] = molecular target: N-terminal Xaa-Pro-Lys N-methyltransferase 2 (Homo sapiens, UniProt Q5VVY1); assay: Binding affinity to recombinant human full-length His6-tagged NTMT2 by ITC assay
How it was run: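 ITC at 25 °C. Purified protein (NTMT1 for line 1, NTMT2 for line 2) in 20 mM Tris-HCl pH 7.5, 150 mM NaCl, 0.5 mM TCEP at 30–50 µM final. Compound at 0.5–1 mM in the same buffer, titrated in as 26 injections of 10 µl, 180 s apart, reference power 15 µcal/sec.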

Sequence of N-terminal Xaa-Pro-Lys N-methyltransferase 2 (Q5VVY1 whole entry): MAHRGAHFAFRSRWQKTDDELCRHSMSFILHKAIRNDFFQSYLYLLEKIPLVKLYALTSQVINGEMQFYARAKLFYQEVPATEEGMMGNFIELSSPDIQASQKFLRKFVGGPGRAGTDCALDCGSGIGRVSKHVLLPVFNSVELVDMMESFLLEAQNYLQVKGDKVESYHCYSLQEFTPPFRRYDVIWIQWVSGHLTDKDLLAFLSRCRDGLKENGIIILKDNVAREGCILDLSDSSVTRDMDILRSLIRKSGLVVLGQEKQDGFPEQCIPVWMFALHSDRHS

inhibition [1]: Active
Selectivity ratio (Homo sapiens [2]): > 100
Selectivity ratio (Homo sapiens [3]): > 100
Selectivity ratio (Homo sapiens [4]): > 100
Selectivity ratio (Homo sapiens [5]): > 100
Selectivity ratio (Homo sapiens [6]): > 100
Selectivity ratio (Homo sapiens [7]): > 100
Selectivity ratio (Homo sapiens [8]): > 100
Selectivity ratio (Homo sapiens [9]): > 100
Selectivity ratio (Homo sapiens [10]): > 100
Selectivity ratio (Homo sapiens [11]): > 100
Selectivity ratio (Homo sapiens [12]): > 100
Selectivity ratio (Homo sapiens [13]): > 100
pKd [14]: 5.43
SMILES: N=C(N)NCCC[C@H](NC(=O)[C@H](CCCCN)NC(=O)[C@@H]1CCCN1C(=O)Cc1ccc(O)cc1)C(N)=O
